# The RNAGym collection of RNA variant scans (doi:10.1002/anie.201605470)
# B1: Osa-1-4 twister ribozyme (parent)
# chain: CCGCCUAACACUGCCAAUGCCGGUCCCAAGCCCGGAUAAAAGUGGAGGGGGCGG
# Variants of: B1
# Assay: self-cleavage, relative activity (ratio to wild type); higher = more cleavage; co-transcriptional
# How it was run: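 The 48 positions downstream of the cleavage site in a 54-nucleotide Oryza sativa twister ribozyme template were synthesised at 97 % wild-type base and 1 % of each other base. The template was transcribed in vitro at 37 °C for 2 h, with self-cleavage allowed during transcription. Reads with or without upstream sequence after deep sequencing marked cleavage status, and relative activity is fraction cleaved normalised to wild type.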
row,Variant,self-cleavage
1,A46U C15G,0.08
2,A46U C15U,0.06
3,A46U C15A,0.05
4,G48A U12G,0.04
5,G48A U12C,0.04
6,G48A U12A,0.07
7,A46U U43A,0.08
8,A46U U43G,0.07
9,A46U U43C,0.06
10,G48C G53U,0.07
11,G48C G53C,0.05
12,G48C G53A,0.09
13,G48C G51U,0.06
14,G48C G51A,0.11
15,G48C G51C,0.04
16,A46U C21G,0.02
17,A46U C21U,0.06
18,A46U C21A,0.07
19,A46U G22A,0.09
20,A46U G22C,0.03
21,A46U G22U,0.06
22,G49A U24A,0.05
23,G49A U24C,0.05
24,A46U U37A,0.05

row,Variant,self-cleavage
1,A46U U37C,0.09
2,A46U U37G,0.11
3,G47U U12A,0.07
4,G47U U12G,0.05
5,G47U U12C,0.07
6,G48A U37G,0.16
7,G48A U37A,0.06
8,G48A U37C,0.11
9,G48A G54A,0.15
10,G48A G54U,0.37
11,G48A G54C,0.15
12,G47C G51A,0.09
13,G47C G51U,0.05
14,G47C G51C,0.05
15,A46G U43A,0.06
16,A46G U43G,0.12
17,A46G U43C,0.04
18,G48U U18C,0.08
19,G48U U18A,0.07
20,G48U U18G,0.13
21,G48U G54A,0.11
22,G48U G54U,0.34
23,G48U G54C,0.1
24,G49A G54C,0.11

row,Variant,self-cleavage
1,G49A G54U,0.39
2,G49A G54A,0.15
3,G47A U18G,0.56
4,G47A U18A,0.33
5,G47A U18C,0.22
6,G48U U24C,0.03
7,G48U U24G,0.01
8,G48U U24A,0.03
9,G48A U43A,0.06
10,G48A U43C,0.06
11,G48A U43G,0.06
12,G47C G48C,0.05
13,G47C G48U,0.03
14,G47C G48A,0.04
15,A46U C27A,0.04
16,A46U C27U,0.06
17,A46U C27G,0.03
18,G47A U43C,0.09
19,G47A U43A,0.11
20,G47A U43G,0.1
21,G49A U18G,0.29
22,G49A U18C,0.16
23,G49A U18A,0.16
24,G48C U18A,0.09

row,Variant,self-cleavage
1,G48C U18C,0.1
2,G48C U18G,0.1
3,A46U G42A,0.08
4,A46U G42U,0.03
5,A46U G42C,0.06
6,G48U G51C,0.04
7,G48U G51A,0.11
8,G48U G51U,0.07
9,G49A G51A,0.33
10,G49A G51U,0.15
11,G49A G51C,0.09
12,A46U U12A,0.07
13,A46U U12G,0.07
14,A46U U12C,0.06
15,G47A G51A,0.12
16,G47A G51U,0.09
17,G47A G51C,0.05
18,G47C U12C,0.05
19,G47C U12A,0.06
20,G47C U12G,0.06
21,G48A G53A,0.11
22,G48A G53U,0.09
23,G48A G53C,0.07
24,G48C U12G,0.07

row,Variant,self-cleavage
1,G48C U12A,0.07
2,G48C U12C,0.05
3,A46U,0.08
4,A46U G48U,0.03
5,A46U G48A,0.03
6,A46U G48C,0.04
7,G47A U12C,0.07
8,G47A U12A,0.08
9,G47A U12G,0.06
10,G47A G49C,0.04
11,G47A G49U,0.04
12,G47A G49A,0.05
13,G47A G50C,0.07
14,G47A G50U,0.09
15,G47A G50A,0.36
16,G47U U24G,0.02
17,G47U U24C,0.03
18,G47U U24A,0.05
19,A46U C25G,0.04
20,A46U C25U,0.06
21,A46U C25A,0.03
22,A46U G49U,0.05
23,A46U G49A,0.04
24,A46U G49C,0.04

row,Variant,self-cleavage
1,A46U G34C,0.07
2,A46U G34A,0.06
3,A46U G34U,0.06
4,G47U G51C,0.05
5,G47U G51U,0.08
6,G47U G51A,0.09
7,G48C U43G,0.07
8,G48C U43C,0.07
9,G48C U43A,0.08
10,A46U G51A,0.09
11,A46U G51U,0.06
12,A46U G51C,0.05
13,G48A G51A,0.1
14,G48A G51U,0.05
15,G48A G51C,0.04
16,G47A U37A,0.28
17,G47A U37G,0.62
18,G47A U37C,0.44
19,A46U G47U,0.05
20,A46U G47C,0.04
21,A46U G47A,0.06
22,G48A G50U,0.09
23,G48A G50C,0.09
24,G48A G50A,0.16

row,Variant,self-cleavage
1,A46U C9U,0.04
2,A46U C9G,0.06
3,A46U C9A,0.02
4,A46U G30C,0.01
5,A46U G30A,0.02
6,A46U G30U,0.02
7,G48U U37A,0.05
8,G48U U37G,0.11
9,G48U U37C,0.09
10,G47C,0.17
11,G47A,0.51
12,G47U,0.42
13,G48U U12G,0.05
14,G48U U12A,0.07
15,G48U U12C,0.04
16,G48A U18A,0.09
17,G48A U18G,0.13
18,G48A U18C,0.1
19,G47C U18C,0.1
20,G47C U18A,0.12
21,G47C U18G,0.24
22,A46U G50A,0.08
23,A46U G50U,0.09
